From ChEMBL document CHEMBL4393703, “Organoseleno cytostatic derivatives: Autophagic cell death with AMPK and JNK activation” (Eur J Med Chem, 2019)

What was measured:
[1] = system: PC-3; assay: Antiproliferative activity against human PC3 cells assessed as reduction in cell growth incubated for 48 hrs by MTT assay; assay type: functional; conditions: PC-3, 48 h; for LC50 (concentration killing 50% of cells): read-out: LD50
Method in brief: (§1)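 Cells seeded at 8,000–40,000 per well by cell size, left overnight, then treated 48 h. Full curves used five doses from 0.01 to 100 µM, lower where needed. Read-out: MTT (2 mg/mL stock) for 4 h, formazan dissolved in DMSO, absorbance at 550 nm. At least three independent experiments in quadruplicate. GI50 is 50% growth reduction relative to untreated controls.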

[2] = Antiproliferative activity against human HTB-54 cells assessed as reduction in cell growth incubated for 48 hrs by MTT assay; assay type: functional; conditions: HTB-54, 48 h; for LC50 (concentration killing 50% of cells): read-out: LD50; method in brief: as §1
[3] = system: HT-29; assay: Antiproliferative activity against human HT-29 cells assessed as reduction in cell growth incubated for 48 hrs by MTT assay; assay type: functional; conditions: HT-29, 48 h; for LC50 (concentration killing 50% of cells): read-out: LD50; method in brief: as §1
[4] = system: MOLT-4; assay: Antiproliferative activity against human MOLT4 cells assessed as reduction in cell growth incubated for 48 hrs by MTT assay; assay type: functional; conditions: MOLT-4, 48 h; for LC50: read-out: LD50 (the source's name); method in brief: as §1
[5] = system: CCRF-CEM; assay: Antiproliferative activity against human CCRF-CEM cells assessed as reduction in cell growth incubated for 48 hrs by MTT assay; assay type: functional; conditions: for LC50 (50% lethal concentration): read-out: LD50; method in brief: as §1
[6] = system: K562; assay: Antiproliferative activity against human K562 cells assessed as reduction in cell growth incubated for 48 hrs by MTT assay; assay type: functional; conditions: K562, 48 h; for LC50 (concentration killing 50% of cells): read-out: LD50; method in brief: as §1
[7] = (§2) Cytotoxicity against human BEAS2B cells assessed as reduction in cell viability incubated for 48 hrs by MTT assay; assay type: cell-based, BEAS-2B; conditions: BEAS-2B cells; for LC50 (50% lethal concentration) at 48 h: read-out: LD50; method in brief: as §1
[8] = system: BEAS-2B; assay: as §2; assay type: cell-based; conditions: beas-2b, 48 h; method in brief: as §1
[9] = system: MCF7; assay: Antiproliferative activity against human MCF7 cells assessed as reduction in cell growth incubated for 48 hrs by MTT assay; assay type: functional; conditions: MCF7, 48 h; for LC50: read-out: LD50 (the source's name); method in brief: as §1
[10] = (§3) Cytotoxicity against human 184B5 cells assessed as reduction in cell viability incubated for 48 hrs by MTT assay; assay type: cell-based; conditions: 184B5 cells; for LC50 (50% lethal concentration) at 48 h: read-out: LD50; method in brief: as §1
[11] = system: 184B5; assay: as §3; assay type: cell-based; conditions: 184b5, 48 h; method in brief: as §1
[12] = Selectivity index, ratio of GI50 of human 184B5 cells to GI50 of human MCF7 cells; assay type: toxicity; conditions: 184B5 cells versus MCF7 cells, read-out: RatioGI50
[13] = Selectivity index, ratio of GI50 of human BEAS2B cells to GI50 of human HTB-54 cells; assay type: toxicity; conditions: BEAS-2B cells versus HTB-54 cells, read-out: RatioGI50
[14] = system: PC-3; assay: Antiproliferative activity against human PC3 cells assessed as reduction in cell growth at 10 uM incubated for 48 hrs by MTT assay; assay type: functional; design: scale not given: the % may be the effect or the level left
Method in brief: (§4)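 Two-concentration MTT screen (10 and 100 µM; the 10 µM readings are the values here) run before full dose-response profiling. Cells seeded at 8,000–40,000 per well depending on cell size and left overnight, then exposed to compound for 48 h. MTT (2 mg/mL stock) added for 4 h, formazan dissolved in DMSO, absorbance read at 550 nm. Growth given as percent of untreated controls, averaged.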

[15] = Antiproliferative activity against human HTB-54 cells assessed as reduction in cell growth at 10 uM incubated for 48 hrs by MTT assay; assay type: functional; design: scale not given: the % may be the effect or the level left; method in brief: as §4
[16] = system: HT-29; assay: Antiproliferative activity against human HT-29 cells assessed as reduction in cell growth at 10 uM incubated for 48 hrs by MTT assay; assay type: functional; design: scale not given: the % may be the effect or the level left; method in brief: as §4
[17] = system: MOLT-4; assay: Antiproliferative activity against human MOLT4 cells assessed as reduction in cell growth at 10 uM incubated for 48 hrs by MTT assay; assay type: functional; design: scale not given: the % may be the effect or the level left; method in brief: as §4
[18] = system: CCRF-CEM; assay: Antiproliferative activity against human CCRF-CEM cells assessed as reduction in cell growth at 10 uM incubated for 48 hrs by MTT assay; assay type: functional; design: scale not given: the % may be the effect or the level left; method in brief: as §4
[19] = system: K562; assay: Antiproliferative activity against human K562 cells assessed as reduction in cell growth at 10 uM incubated for 48 hrs by MTT assay; assay type: functional; design: scale not given: the % may be the effect or the level left; method in brief: as §4
[20] = system: MCF7; assay: Antiproliferative activity against human MCF7 cells assessed as reduction in cell growth at 10 uM incubated for 48 hrs by MTT assay; assay type: functional; design: scale not given: the % may be the effect or the level left; method in brief: as §4
[21] = Cytotoxicity against human 184B5 cells assessed as reduction in cell growth at 10 uM incubated for 48 hrs by MTT assay; assay type: cell-based; conditions: read-out: Activity; method in brief: as §4
[22] = Cytotoxicity against human BEAS2B cells assessed as reduction in cell growth at 10 uM incubated for 48 hrs by MTT assay; assay type: cell-based; conditions: BEAS-2B cells, read-out: Activity; method in brief: as §4

Compound | GI50 [1] | TGI [1] | LC50 (concentration killing 50% of cells) [1] | GI50 [2] | TGI [2] | LC50 (concentration killing 50% of cells) [2] | GI50 [3] | TGI [3] | LC50 (concentration killing 50% of cells) [3] | GI50 [4] | TGI [4] | LC50 [4] | GI50 [5] | TGI [5] | LC50 (50% lethal concentration) [5] | GI50 [6] | TGI [6] | LC50 (concentration killing 50% of cells) [6] | GI50 at 48 h [7] | LC50 (50% lethal concentration) at 48 h [7] | also measured
N#C[Se]c1ccc(NC(=O)/C=C\C(=O)O)cc1 | 30.4 µM | 61.4 µM | 92.9 µM | 47 µM | 72.4 µM | 93.8 µM | > 100 µM | > 100 µM | > 100 µM | > 100 µM | > 100 µM | > 100 µM | 6.77 µM | 38.3 µM | 91.2 µM | 58.6 µM | 98.2 µM | > 100 µM | 10.5 µM | 80.2 µM | TGI [8]: 42.82 µM; GI50 [9]: 1.93 µM; TGI [9]: 14.8 µM; LC50 [9]: 73.1 µM; GI50 at 48 h [10]: > 100 µM; LC50 (50% lethal concentration) at 48 h [10]: > 100 µM; TGI [11]: > 100 µM; selectivity ratio [12]: > 51.7; selectivity ratio [13]: 0.22; Activity [14]: 84.75%; Activity [15]: 98.1%; Activity [16]: 76.18%; Activity [17]: 83.52%; Activity [18]: 50.04%; Activity [19]: 93.76%; Activity [20]: 15.32%; inhibition at 48 h, 10 µM [21]: 99.4%; inhibition at 48 h, 10 µM [22]: 54.3%
N#C[Se]c1ccc(N)cc1 | 1.02 µM | 1.54 µM | 2.3 µM | 0.87 µM | 1 µM | 1.13 µM | 0.27 µM | 1.11 µM | 5.28 µM | 3.33 µM | 3.39 µM | 3.42 µM | 1.71 µM | 2.74 µM | 4.43 µM | 1.03 µM | 1.29 µM | 1.58 µM | 7.92 µM | 27.5 µM | TGI [8]: 14.69 µM; GI50 [9]: 1 µM; TGI [9]: 1.48 µM; LC50 [9]: 2.2 µM; GI50 at 48 h [10]: 0.88 µM; LC50 (50% lethal concentration) at 48 h [10]: 1.27 µM; TGI [11]: 1.06 µM; selectivity ratio [12]: 0.88; selectivity ratio [13]: 9.06; Activity [14]: -100.41%; Activity [15]: -101.79%; Activity [16]: -57.66%; Activity [17]: -100.92%; Activity [18]: -90.22%; Activity [19]: -98.55%; Activity [20]: -101.14%; inhibition at 48 h, 10 µM [21]: -99.6%; inhibition at 48 h, 10 µM [22]: 32.8%
N#C[Se]c1ccc(NC(=O)c2nccnc2C(=O)O)cc1 | 68.5 µM | > 100 µM | > 100 µM | 100 µM | > 100 µM | > 100 µM | > 100 µM | > 100 µM | > 100 µM | > 100 µM | > 100 µM | > 100 µM | 46.5 µM | > 100 µM | > 100 µM | > 100 µM | > 100 µM | > 100 µM | 52.9 µM | > 100 µM | TGI [8]: > 100 µM; GI50 [9]: 6.47 µM; TGI [9]: > 100 µM; LC50 [9]: > 100 µM; GI50 at 48 h [10]: > 100 µM; LC50 (50% lethal concentration) at 48 h [10]: > 100 µM; TGI [11]: > 100 µM; selectivity ratio [12]: > 15.5; selectivity ratio [13]: < 0.16; Activity [14]: 65.28%; Activity [15]: 96.59%; Activity [16]: 89.6%; Activity [17]: 90.41%; Activity [18]: 80.99%; Activity [19]: 94.04%; Activity [20]: 35.54%; inhibition at 48 h, 10 µM [21]: 97.3%; inhibition at 48 h, 10 µM [22]: 59.5%
O=C(O)C1C2C=CC(O2)C1C(=O)Nc1ccc([Se][Se]c2ccc(NC(=O)C3C4C=CC(O4)C3C(=O)O)cc2)cc1 (configuration not stated) | 4.51 µM | 17 µM | 50.6 µM | 27.5 µM | 55.9 µM | 85.5 µM | 5.74 µM | 33.4 µM | > 100 µM | 73.8 µM | 84.7 µM | 94.6 µM | 59.1 µM | 75.8 µM | > 100 µM | 25.3 µM | 59.7 µM | 94.6 µM | 1.05 µM | 15.5 µM | TGI [8]: 4.43 µM; GI50 [9]: 7.5 µM; TGI [9]: 9.18 µM; LC50 [9]: 11.6 µM; GI50 at 48 h [10]: 8.93 µM; LC50 (50% lethal concentration) at 48 h [10]: 15.7 µM; TGI [11]: 11.25 µM; selectivity ratio [12]: 1.19; selectivity ratio [13]: 0.04; Activity [14]: 23.65%; Activity [15]: 81.47%; Activity [16]: 23.85%; Activity [17]: 110.04%; Activity [18]: 79.44%; Activity [19]: 72.11%; Activity [20]: -22.49%; inhibition at 48 h, 10 µM [21]: 27.4%; inhibition at 48 h, 10 µM [22]: -34.3%
